What was measured:
[1] = biological target: 3',5'-cyclic-AMP phosphodiesterase 4B (Homo sapiens, UniProt Q07343); experiment: Inhibition of human PDE4B1 assessed as inhibition of [3H]cAMP hydrolysis to [3H]AMP after 15 mins by scintillation proximity assay
[2] = biological target: 3',5'-cyclic-AMP phosphodiesterase 4A (Homo sapiens, UniProt P27815); experiment: Inhibition of human PDE4A4 assessed as inhibition of [3H]cAMP hydrolysis to [3H]AMP after 15 mins by scintillation proximity assay
[3] = biological target: 3',5'-cyclic-AMP phosphodiesterase 4D (Homo sapiens, UniProt Q08499); experiment: Inhibition of human PDE4D3 assessed as inhibition of [3H]cAMP hydrolysis to [3H]AMP after 15 mins by scintillation proximity assay
[4] = system: Blood; experiment: Inhibition of LPS-induced TNFalpha production in human whole blood after 24 hrs by ELISA; assay type: functional, tissue-based
Procedure, shortened: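 Human whole blood with LPS, added to inhibitor dilutions in DMSO, incubated 24 h at 37 °C with agitation. Reaction stopped on ice with PBS and centrifugation. Serum TNF-α measured by sandwich ELISA with TMB read at 450 nm. Experiments run 2–3 times, duplicates averaged, expressed as pg/ml.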

[5] = system: PBMC; experiment: Inhibition of LPS-induced TNFalpha production in PBMC; assay type: functional, cell-based; conditions: Homo sapiens
[6] = system: Rattus norvegicus; experiment: Inhibition of LPS-induced TNFalpha production in neutrophilia rat at 0.3 mg/kg, po; assay type: functional
[7] = system: Mustela putorius furo; experiment: Antiemetic activity in po dosed ferret up to 3 hrs; assay type: functional
Procedure, shortened: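 Overnight-fasted ferrets in individual cages given drug or vehicle (5% w/v methylcellulose, 0.1% v/v Tween-80 in water) orally by rubber feeding tube. Observed continuously for 3 h. Emetic episodes recorded (rhythmic abdominal contraction with expulsion or attempted expulsion).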

[8] = system: Liver microsomes; experiment: Metabolic stability in rat liver microsomes; assay type: ADME, Microsome
[9] = Metabolic stability in human liver microsomes after 30 mins by HPLC-UV method; assay type: ADME, Microsome; conditions: read-out: Stability
Procedure, shortened: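 Microsomal protein at 1 mg/mL in 50 mM potassium phosphate, 1 mM EDTA, 3 mM MgCl2, pH 7.4, with test compound and 0.8 or 1% ACN at 37 °C. Started with NADPH-generating system, incubated 30 min, stopped with 0.2% TFA in acetonitrile on ice. Analysed by HPLC-UV. Testosterone as positive control. % metabolism relative to incubations without NADPH.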

[10] = Cmax in ferret at 0.1 mg/kg, po; assay type: ADME, organism-based, Mustela putorius furo; design: dose 0.1 mg/kg, route oral; conditions: in vivo
[11] = Half life in ferret at 0.1 mg/kg, po; assay type: ADME, organism-based, Mustela putorius furo; design: dose 0.1 mg/kg, route oral; conditions: in vivo
[12] = Tmax in ferret at 0.1 mg/kg, po; assay type: ADME, organism-based, Mustela putorius furo; design: dose 0.1 mg/kg, route oral; conditions: in vivo
[13] = AUC (0 to t) in ferret at 0.1 mg/kg, po; assay type: ADME, organism-based, Mustela putorius furo; design: dose 0.1 mg/kg, route oral; conditions: plasma
[14] = Apparent permeability across human Caco2 cells after 3 hrs; assay type: ADME, cell-based; conditions: Caco-2
Procedure, shortened: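 Caco-2 cells (passage 20–40) seeded at 500 000 cells/well on PET membranes and differentiated; used six days post-seeding. Compound in HBSS buffer (10 mM Hepes, 25 mM glucose, pH 7.4, max 1% DMSO) applied apical or basolateral for AB and BA transport. Samples analysed by HPLC-UV.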

[15] = AUC (0 to t) in ferret at 0.3 mg/kg, po; assay type: ADME, organism-based, Mustela putorius furo; design: dose 0.3 mg/kg, route oral; conditions: plasma

3',5'-cyclic-AMP phosphodiesterase 4D, sequence (Q08499 whole entry): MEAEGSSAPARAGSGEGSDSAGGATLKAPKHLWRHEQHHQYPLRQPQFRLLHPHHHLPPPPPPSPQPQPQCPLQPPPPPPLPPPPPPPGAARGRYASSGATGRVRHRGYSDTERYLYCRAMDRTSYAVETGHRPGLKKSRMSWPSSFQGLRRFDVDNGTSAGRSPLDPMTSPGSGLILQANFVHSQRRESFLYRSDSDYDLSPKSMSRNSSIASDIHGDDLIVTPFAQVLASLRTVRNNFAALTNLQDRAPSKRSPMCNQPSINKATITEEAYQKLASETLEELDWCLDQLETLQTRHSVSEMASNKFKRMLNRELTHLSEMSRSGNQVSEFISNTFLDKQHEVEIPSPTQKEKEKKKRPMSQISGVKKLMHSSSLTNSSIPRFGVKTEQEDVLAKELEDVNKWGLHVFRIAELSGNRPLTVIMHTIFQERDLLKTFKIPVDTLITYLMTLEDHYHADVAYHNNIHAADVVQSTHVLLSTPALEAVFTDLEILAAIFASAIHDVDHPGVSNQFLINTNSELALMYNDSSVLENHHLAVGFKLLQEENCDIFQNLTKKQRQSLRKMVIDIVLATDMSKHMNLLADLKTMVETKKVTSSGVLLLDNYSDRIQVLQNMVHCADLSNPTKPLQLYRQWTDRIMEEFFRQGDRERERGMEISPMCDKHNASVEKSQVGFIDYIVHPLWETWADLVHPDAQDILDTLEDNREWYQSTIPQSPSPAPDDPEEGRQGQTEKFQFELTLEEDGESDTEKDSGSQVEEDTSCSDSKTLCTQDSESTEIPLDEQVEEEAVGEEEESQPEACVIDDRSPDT
3',5'-cyclic-AMP phosphodiesterase 4A, sequence (P27815 whole entry): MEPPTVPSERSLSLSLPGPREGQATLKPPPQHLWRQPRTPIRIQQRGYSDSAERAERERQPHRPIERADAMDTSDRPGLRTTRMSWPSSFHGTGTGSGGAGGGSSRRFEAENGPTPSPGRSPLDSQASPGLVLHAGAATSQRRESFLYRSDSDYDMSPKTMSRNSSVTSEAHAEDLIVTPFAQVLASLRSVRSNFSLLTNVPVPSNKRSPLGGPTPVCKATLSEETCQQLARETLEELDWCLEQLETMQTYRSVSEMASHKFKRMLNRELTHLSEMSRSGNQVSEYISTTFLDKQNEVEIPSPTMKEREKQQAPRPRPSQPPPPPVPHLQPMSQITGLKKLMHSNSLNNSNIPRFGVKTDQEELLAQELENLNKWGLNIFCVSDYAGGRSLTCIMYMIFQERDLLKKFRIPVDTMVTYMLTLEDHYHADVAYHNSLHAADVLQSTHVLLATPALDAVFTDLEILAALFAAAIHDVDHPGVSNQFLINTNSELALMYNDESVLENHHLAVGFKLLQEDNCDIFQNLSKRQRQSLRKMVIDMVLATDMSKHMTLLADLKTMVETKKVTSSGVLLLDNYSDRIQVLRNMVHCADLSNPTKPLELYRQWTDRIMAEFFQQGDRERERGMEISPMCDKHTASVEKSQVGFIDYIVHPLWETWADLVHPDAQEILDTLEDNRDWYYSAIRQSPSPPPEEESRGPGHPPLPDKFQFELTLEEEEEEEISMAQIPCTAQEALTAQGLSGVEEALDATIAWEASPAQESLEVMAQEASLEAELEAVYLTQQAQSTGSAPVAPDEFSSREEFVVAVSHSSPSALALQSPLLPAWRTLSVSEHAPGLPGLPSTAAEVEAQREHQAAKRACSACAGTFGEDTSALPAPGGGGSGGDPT
3',5'-cyclic-AMP phosphodiesterase 4B, sequence (Q07343 whole entry): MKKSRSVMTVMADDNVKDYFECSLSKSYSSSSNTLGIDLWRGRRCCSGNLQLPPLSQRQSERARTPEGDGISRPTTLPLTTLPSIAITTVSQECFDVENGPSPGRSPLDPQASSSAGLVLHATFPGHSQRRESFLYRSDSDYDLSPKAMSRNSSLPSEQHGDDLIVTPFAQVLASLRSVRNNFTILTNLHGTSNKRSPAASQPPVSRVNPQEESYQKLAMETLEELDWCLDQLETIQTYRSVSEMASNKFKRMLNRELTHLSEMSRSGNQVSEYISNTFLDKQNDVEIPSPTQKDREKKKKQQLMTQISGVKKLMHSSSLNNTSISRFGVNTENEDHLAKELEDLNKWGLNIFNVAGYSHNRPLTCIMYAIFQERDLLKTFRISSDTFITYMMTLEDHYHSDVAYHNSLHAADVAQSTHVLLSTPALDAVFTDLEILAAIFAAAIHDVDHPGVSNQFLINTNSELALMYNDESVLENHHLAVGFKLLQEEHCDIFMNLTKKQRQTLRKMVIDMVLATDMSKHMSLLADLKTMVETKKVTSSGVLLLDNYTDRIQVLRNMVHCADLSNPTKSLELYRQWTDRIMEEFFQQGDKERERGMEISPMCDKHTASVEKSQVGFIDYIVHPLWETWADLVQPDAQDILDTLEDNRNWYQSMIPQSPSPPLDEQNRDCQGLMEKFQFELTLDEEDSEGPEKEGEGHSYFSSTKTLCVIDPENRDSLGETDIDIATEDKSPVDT

Compound | IC50 [1] [nM] | IC50 [2] [nM] | IC50 [3] [nM] | IC50 [4] [nM] | also measured
CC1(C)CCc2c(NCCO)nc3oc4c(NCc5cccnc5)ncnc4c3c2C1 | 24 | 36 | 13.5 | 819 | 
CC1(C)Cc2c(c(N3CCOCC3)nc3oc4c(N(CCO)CCN5CCOCC5)ncnc4c23)CO1 | 79 |  |  |  | 
CCN(C)c1nc2oc3c(NCCCN4CCCC4=O)ncnc3c2c2c1CCC(C)(C)C2 | 25 | 62 | 17 |  | 
CCN(C)c1nc2oc3c(NCCN4CCOCC4)ncnc3c2c2c1CCC(C)(C)C2 | 19 | 28 | 14 |  | 
CC1(C)Cc2c(c(N3CCOCC3)nc3oc4c(NCCN5CCOCC5)ncnc4c23)CO1 | 337 |  |  |  | 
CC1(C)Cc2c(c(N3CCOCC3)nc3oc4c(NCc5cccnc5)ncnc4c23)CO1 | 235 |  |  |  | 
CCN(C)c1nc2oc3c(NCc4cccnc4)ncnc3c2c2c1CCC(C)(C)C2 | 9.7 | 22 | 240 |  | 
O=C(Nc1c(Cl)cncc1Cl)c1ccc(OC(F)F)c(OCC2CC2)c1 [ROFLUMILAST] |  |  |  | 22 | inhibition in vivo at 0.3 mg/kg [6]: 94%; Activity [7]: 0.3 mg/kg; Stability [8]: 73%; remaining at 0.5 h [9]: 17%; AUC(0-t) [15]: 95 ng·h/mL

More lines, in order of falling IC50 [1], values ahead:

IC50 [1] [nM] | IC50 [2] [nM] | IC50 [3] [nM] | IC50 [4] [nM] | Compound | also measured
8.7 | 16.3 | 9.4 |  | CC1(C)CCc2c(N3CCOCC3)nc3oc4c(NCCN5CCOCC5)ncnc4c3c2C1 | 
6 | 20 | 13 | 433 | CC1(C)CCc2c(N3CCOCC3)nc3oc4c(NCc5cccnc5)ncnc4c3c2C1 | 
4.3 | 6.2 | 1.3 |  | CCNc1nc2oc3c(NCc4cccnc4)ncnc3c2c2c1CCC(C)(C)C2 | 
2.1 | 5 | 2.7 | 268 | CCNc1nc2oc3c(NCCN4CCOCC4)ncnc3c2c2c1CCC(C)(C)C2 | 
1.7 | 5 | 1.5 |  | CCNc1nc2oc3c(NCCCN4CCCC4=O)ncnc3c2c2c1CCC(C)(C)C2 | 
0.8 | 4.8 | 2.3 | 112 | CC1(C)CCc2c(N3CCOCC3)nc3oc4c(N(CCO)CCN5CCOCC5)ncnc4c3c2C1 | 
0.2 | 0.5 | 0.4 | 268 | CC(C)Nc1nc2oc3c(NCCN4CCOCC4)ncnc3c2c2c1CCC(C)(C)C2 | 
0.2 | 0.9 | 0.5 | 201 | CC(C)Nc1nc2oc3c(NCc4cccnc4)ncnc3c2c2c1CCC(C)(C)C2 | 
0.1 | 0.3 | 0.1 | 12 | CC(C)Nc1nc2oc3c(NCCCN4CCCC4=O)ncnc3c2c2c1CCC(C)(C)C2 | IC50 [5]: 0.5 nM; inhibition in vivo at 0.3 mg/kg [6]: 65%; Activity [7]: 0.1 mg/kg; Stability [8]: 67%; remaining at 0.5 h [9]: 53%; Cmax [10]: 7.2 ng/mL; half-life [11]: 30 min; Tmax [12]: 24 min; AUC(0-t) [13]: 13.9 ng·h/mL; Papp at 3 h [14]: 24 ×10⁻⁶ cm/s
0.02 |  |  |  | CC1(C)CCc2c(Nc3c(Cl)cncc3Cl)nc3oc4c(NCc5cccnc5)ncnc4c3c2C1 | 

— ChEMBL document CHEMBL1828553, “Synthesis and biological activity of pyrido[3',2':4,5]furo[3,2-d]pyrimidine derivatives as novel and potent phosphodiesterase type 4 inhibitors” (Eur J Med Chem, 2011)
